Data from ChEMBL document CHEMBL1143599, “Design, synthesis, and antiviral activity of adenosine 5'-phosphonate analogues as chain terminators against hepatitis C virus” (J Med Chem, 2005).

Assays:
[1] = Effective concentration against Huh 7 cells; format: functional, cell-based, Homo sapiens
In short: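 HCV subgenomic replicon cells with luciferase readout, seeded at 6000 cells/well, compound added right after seeding, 48 h incubation. Cells then lysed and luciferase activity in lysate measured. Replicon RNA reduction inferred from the luciferase drop; EC50 is the concentration giving 50% reduction of viral replication.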

[2] = Cytotoxicity determined in Huh 7 cells; format: cell-based; settings: human
In short: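 Huh7 cells; viability read by colorimetric MTT assay. CC50 taken as the concentration that cuts cell viability by 50%.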

Row | Compound | EC50 [1] [µM] | CC50 [2] [µM]
1 | Nc1ncnc2c1ncn2[C@@H]1O[C@H](OCP(=O)(O)O)[C@@H](O)[C@H]1O | 65 | > 300
2 | Nc1ncnc2c1ncn2[C@@H]1C[C@H](OCP(=O)(O)O)[C@@H](O)[C@H]1O | 30 | 300
3 | C[C@@]1(O)[C@H](O)[C@@H](CCP(=O)(O)O)O[C@H]1n1cnc2c(N)ncnc21 | 35 | > 300
4 | CC(C)(C)C(=O)SCCOP(=O)(CC[C@H]1O[C@@H](n2cnc3c(N)ncnc32)[C@](C)(O)[C@@H]1O)OCCSC(=O)C(C)(C)C | 25 | 30
5 | Nc1ncnc2c1ncn2[C@@H]1O[C@H](CCP(=O)(O)O)[C@@H](O)[C@H]1O | 200 | > 300
